From ChEMBL document CHEMBL3751738, “Structure-based design and biological evaluation of novel 2-(indol-2-yl) thiazole derivatives as xanthine oxidase inhibitors” (Bioorg Med Chem Lett, 2016)

How the values were obtained:
[1] = Cmax in Sprague-Dawley rat at 10 mg/kg, po; type: ADME, organism-based; set-up: dose 10 mg/kg, route oral; conditions: in vivo
In short: (§1)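 Single oral dose of 10 mg/kg given to SD rats. Plasma Cmax, Tmax, AUC0–last, AUC0–infinity and t1/2 were determined, n = 3.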

[2] = Half life in rat liver microsomes; type: ADME
[3] = Inhibition of butter milk xanthine oxidase (unknown origin) assessed as initial velocity of uric acid formation pre-incubated for 3 mins by spectrophotometry analysis
In short: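 Buttermilk xanthine oxidase diluted to 0.05 U/mL in 50 mM phosphate buffer. Compounds at several concentrations were added in phosphate buffer containing 10% DMSO and pre-incubated 3 min at room temperature. The reaction was started with xanthine solution (200 µM as added). Uric acid formation was read at 293 nm, with the linear rate over 5 min taken as initial velocity. % inhibition was calculated against the no-inhibitor rate, and IC50 derived.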

Rattus norvegicus = experiment: Inhibition of oxonic acid-induced high uric acid level in Sprague-Dawley rat plasma at 10 mg/kg, po after 1 hr; type: functional
In short: (§2)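 Hyperuricemia was induced in male SD rats (about 200 g) with potassium oxonate 300 mg/kg i.p., suspended in 0.8% carboxymethylcellulose. One hour later compounds were dosed orally in PEG400:ethanol (2:1), and blood was taken 1 h post-dose for plasma uric acid. Inhibition was scaled with the normal group as 100% and the oxonate control as 0%. Statistics used ANOVA with Dunnett's post-test.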

[4] = Plasma concentration in Sprague-Dawley rat at 10 mg/kg, po after 1 hr; type: ADME, organism-based; in short: as §2
[5] = AUC (0 to last) in Sprague-Dawley rat at 10 mg/kg, po; type: ADME, organism-based; set-up: dose 10 mg/kg, route oral, time 0 - last; conditions: in vivo; in short: as §1
[6] = Tmax in Sprague-Dawley rat at 10 mg/kg, po; type: ADME, organism-based; conditions: in vivo; in short: as §1
[7] = AUC (0 to infinity) in Sprague-Dawley rat at 10 mg/kg, po; type: ADME, organism-based; set-up: dose 10 mg/kg, route oral, time infinity; conditions: in vivo; in short: as §1
[8] = Half life in Sprague-Dawley rat at 10 mg/kg, po; type: ADME, organism-based; conditions: in vivo; in short: as §1

Structure (SMILES)	half-life [2] [h]	IC50 [3] [nM]	inhibition in vivo at 10 mg/kg (Rattus norvegicus) [%]	further results
Cc1nc(-c2cc3cc(OC4CCCC4)cc(C#N)c3[nH]2)sc1C(=O)O	2.07	5.7	2.3	Cmax [1]: 720 ng/mL
COc1cc([N+](=O)[O-])c2[nH]c(-c3nc(C)c(C(=O)O)s3)cc2c1	0.402	7	4	concentration at 1 h [4]: 100 ng/mL
Cc1nc(-c2cc3cc(N)cc(C#N)c3[nH]2)sc1C(=O)O	–	31.8	–	–
N#Cc1cc(-c2n[nH]c(-c3ccncc3)n2)ccn1 [TOPIROXOSTAT]	–	5.3	–	–
Cc1nc(-c2cc3cc(CNS(C)(=O)=O)cc([N+](=O)[O-])c3[nH]2)sc1C(=O)O	14.6	3.6	0	concentration at 1 h [4]: 17 ng/mL
Cc1nc(-c2cc3cc(Oc4ccccc4)cc(Br)c3[nH]2)sc1C(=O)O	1.52	17	–	–
Cc1nc(-c2cc3cc(N4CCCCC4)cc(C#N)c3[nH]2)sc1C(=O)O	2.51	6.9	–	Cmax [1]: 740 ng/mL
Oc1ncnc2[nH]ncc12 [ALLOPURINOL]	–	3740	–	–
Cc1nc(-c2cc3cc(NC4CCCC4)cc(C#N)c3[nH]2)sc1C(=O)O	2.96	9.4	–	Cmax [1]: 300 ng/mL
Cc1nc(-c2cc3cc(NCc4ccccc4)cc(C#N)c3[nH]2)sc1C(=O)O	1.5	9.3	–	–
Cc1nc(-c2cc3cc(Oc4ccccc4)cc([N+](=O)[O-])c3[nH]2)sc1C(=O)O	4.03	15.9	7.1	Cmax [1]: 3200 ng/mL
Cc1nc(-c2cc3cc(Oc4ccccc4)cc(C#N)c3[nH]2)sc1C(=O)O	3.67	8.9	–	–
Cc1nc(-c2cc3cc(Oc4ccccc4)cc(Cl)c3[nH]2)sc1C(=O)O	4.69	14.3	–	–

Second part, led by results:

half-life [2] [h]	IC50 [3] [nM]	Structure (SMILES)	inhibition in vivo at 10 mg/kg (Rattus norvegicus) [%]	further results
1.94	233	Cc1nc(-c2cc3cc(Oc4ccccc4)ccc3[nH]2)sc1C(=O)O	–	–
–	3.1	Cc1nc(-c2ccc(OCC(C)C)c(C#N)c2)sc1C(=O)O [FEBUXOSTAT]	60	–
4.13	5.1	Cc1nc(-c2cc3cc(OC(C)C)cc([N+](=O)[O-])c3[nH]2)sc1C(=O)O	43	AUC(0-t) [5]: 8230 ng·h/mL; Tmax [6]: 0.42 h; Cmax [1]: 4940 ng/mL; AUC(0-inf) [7]: 13100 ng·h/mL; half-life [8]: 3.45 h
–	792	COc1ccc2[nH]c(-c3nc(C)c(C(=O)O)s3)cc2c1	–	–
–	481	Cc1nc(-c2cc3ccc(OCC(C)C)cc3[nH]2)sc1C(=O)O	–	–
2.17	6.1	Cc1nc(-c2cc3cc(OC(C)C)cc(C#N)c3[nH]2)sc1C(=O)O	19	Cmax [1]: 3750 ng/mL
–	2200	COc1ccc2cc(-c3nc(C)c(C(=O)O)s3)[nH]c2c1	–	–
–	522	Cc1nc(-c2cc3cc(OCc4ccccc4)ccc3[nH]2)sc1C(=O)O	–	–
1.61	209	Cc1nc(-c2cc3cc(OCC(C)C)ccc3[nH]2)sc1C(=O)O	–	–
